In one data set the test system is MDA-MB-231. Description: Antiproliferative activity against human MDA-MB-231 cells assessed as reduction in cell viability incubated for 4 days by coulter counter method. The class given is functional, cell-based. To be noted: MDA-MB-231, 96 h. Summed up: (§1)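 Cancer cells were seeded at 50,000 per well in DMEM with 5% FBS. They were exposed to six compound doses for 4 days, with DMSO as vehicle control and a reference inhibitor as positive control. Cells were counted by Coulter counter. Survival ratio is treated cell number over vehicle cell number. IC50 was taken from dose–response curves. Triplicate experiments.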

The test system of a further data set is HeLa. Description: Antiproliferative activity against human HeLa cells assessed as reduction in cell viability incubated for 4 days by coulter counter method. The class given is functional, cell-based. To be noted: 96 h. Summed up: as §1
For the next data set, the system named is SK-OV-3. The data set can be described thus: Antiproliferative activity against human SKOV3 cells assessed as reduction in cell viability incubated for 4 days by coulter counter method. The class given is functional, cell-based. Conditions: SK-OV-3, 96 h. The essentials:
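Cells seeded at 50,000 per well in DMEM with 5% FBS, exposed to six concentrations of compound for 4 days; DMSO as vehicle control. Cell numbers counted on a Coulter counter; survival ratio = treated/vehicle cell count. IC50 taken from dose-response curves. Triplicate experiments, mean ± SD.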

The nature of data set [1]: Stability of compound in cell culture medium assessed as compound hydrolysis measured after 8 hrs. The class given is physicochemical.
Data set [2] is described as follows: Drug concentration in ovariectomized nu/nu mouse plasma assessed 3-(4-morpholinopyrido [3',2':4,5] furo [3,2-d] pyrimidin-2-yl)phenol at 10 mg/kg, ip measured after 1 hr by UHPLC-MS analysis. The class given is ADME, organism-based. Conditions: in vivo.
Data set [3] is described as follows: Drug concentration in ovariectomized nu/nu mouse plasma assessed 3-(4-morpholinopyrido [3',2':4,5] furo [3,2-d] pyrimidin-2-yl)phenol at 10 mg/kg, ip measured after 24 hrs by UHPLC-MS analysis. The class given is ADME, organism-based. To be noted: in vivo.
Data set [4] is described as follows: Tmax in ovariectomized nu/nu mouse assessed 3-(4-morpholinopyrido [3',2':4,5] furo [3,2-d] pyrimidin-2-yl)phenol at 10 mg/kg, ip measured upto 24 hrs by UHPLC-MS analysis. The class given is ADME, organism-based. To be noted: in vivo.
The nature of data set [5]: AUC in ovariectomized nu/nu mouse assessed 3-(4-morpholinopyrido [3',2':4,5] furo [3,2-d] pyrimidin-2-yl)phenol at 10 mg/kg, ip measured upto 24 hrs by UHPLC-MS analysis. The class given is ADME, organism-based. To be noted: in vivo. More on the design: time < 24 hr, dose 10 mg/kg, route intraperitoneal.
A short description of data set [6]: Drug concentration in ovariectomized nu/nu mouse plasma assessed 3-(4-morpholinopyrido [3',2':4,5] furo [3,2-d] pyrimidin-2-yl)phenol at 10 mg/kg, po measured after 8 hrs by UHPLC-MS analysis. The class given is ADME, organism-based. Conditions: in vivo. Summed up:
(§2)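 Female ovariectomized Nu/Nu mice, 4–6 weeks old, n = 5 per group. Single 10 mg/kg oral gavage in 5% DMSO/40% PEG 400/55% saline. Orbital-sinus blood was taken at 0.5, 1, 3, 8 and 24 h, one sampling per group, into EDTA. Plasma was spun at 4 °C and stored at −80 °C. The prodrug's boronic acid metabolite and phenol were quantified by C18 UHPLC–TSQ MS/MS with an acetonitrile/water 0.05% formic acid gradient.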

A short description of data set [7]: Drug concentration in ovariectomized nu/nu mouse plasma assessed 3-(4-morpholinopyrido [3',2':4,5] furo [3,2-d] pyrimidin-2-yl)phenol at 10 mg/kg, po measured after 24 hrs by UHPLC-MS analysis. The class given is ADME, organism-based. To be noted: in vivo. The essentials:
as §2

Data set [8] can be described thus: Tmax in ovariectomized nu/nu mouse assessed 3-(4-morpholinopyrido [3',2':4,5] furo [3,2-d] pyrimidin-2-yl)phenol at 10 mg/kg, po measured upto 24 hrs by UHPLC-MS analysis. The class given is ADME, organism-based. To be noted: in vivo. Summed up: as §2
Data set [9] can be described thus: Half life in ovariectomized nu/nu mouse assessed 3-(4-morpholinopyrido [3',2':4,5] furo [3,2-d] pyrimidin-2-yl)phenol at 10 mg/kg, po measured upto 24 hrs by UHPLC-MS analysis. The class given is ADME, organism-based. Conditions: in vivo. Summed up: as §2
Data set [10] can be described thus: Drug concentration in ovariectomized nu/nu mouse plasma assessed (3-(4-morpholinopyrido [3',2':4,5] furo [3,2-d] pyrimidin-2-yl)phenyl)boronic acid at 10 mg/kg, ip measured after 0.5 hrs by UHPLC-MS analysis. To be noted: in vivo. The class given is ADME, organism-based.
A short description of data set [11]: Drug concentration in ovariectomized nu/nu mouse plasma assessed (3-(4-morpholinopyrido [3',2':4,5] furo [3,2-d] pyrimidin-2-yl)phenyl)boronic acid at 10 mg/kg, ip measured after 24 hrs by UHPLC-MS analysis. The class given is ADME, organism-based. Conditions: in vivo.
Data set [12] can be described thus: AUC in ovariectomized nu/nu mouse assessed (3-(4-morpholinopyrido [3',2':4,5] furo [3,2-d] pyrimidin-2-yl)phenyl)boronic acid at 10 mg/kg, ip measured upto 24 hrs by UHPLC-MS analysis. The class given is ADME, organism-based. Further details: time < 24 hr, dose 10 mg/kg, route intraperitoneal. Conditions: in vivo.
The nature of data set [13]: Drug concentration in ovariectomized nu/nu mouse plasma assessed (3-(4-morpholinopyrido [3',2':4,5] furo [3,2-d] pyrimidin-2-yl)phenyl)boronic acid at 10 mg/kg, po measured after 24 hrs by UHPLC-MS analysis. Conditions: in vivo. The class given is ADME, organism-based. Summed up:
as §2

A short description of data set [14]: Cmax in ovariectomized nu/nu mouse assessed (3-(4-morpholinopyrido [3',2':4,5] furo [3,2-d] pyrimidin-2-yl)phenyl)boronic acid at 10 mg/kg, po measured upto 24 hrs by UHPLC-MS analysis. To be noted: in vivo. More on the design: dose 10 mg/kg, route oral. The class given is ADME, organism-based. Summed up:
as §2

The nature of data set [15]: AUC (0 to 24 hrs) in ovariectomized nu/nu mouse assessed (3-(4-morpholinopyrido [3',2':4,5] furo [3,2-d] pyrimidin-2-yl)phenyl)boronic acid at 10 mg/kg, po measured upto 24 hrs by UHPLC-MS analysis. More on the design: time < 24 hr, dose 10 mg/kg, route oral. The class given is ADME, organism-based. Conditions: in vivo. Summed up: as §2

For the molecule `CC1(C)OB(c2cccc(-c3nc(N4CCOCC4)c4oc5ncccc5c4n3)c2)OC1(C)C`, the IC50 in the data set with MDA-MB-231 came to 440 nM; with HeLa, 3820 nM; in the data set on SK-OV-3, 1330 nM. Also, the Drug degradation in data set [1] came to 0 µM. For the same molecule, the Cp in data set [2] was 5.4 ng/mL; in data set [3], 0.4 ng/mL; in [6], 4.1 ng/mL; in data set [7], 0.7 ng/mL; in [10], 30.6 ng/mL; in data set [11] it was 6.5 ng/mL. In data set [13], this molecule displayed a Cp of 106.4 ng/mL. The Tmax in [4] stood at 0.5 h; in data set [8] it was 1 h. Further, the AUC is 32.3 ng·h/mL in data set [5], 400.9 ng·h/mL in data set [12] and 8879.9 ng·h/mL in [15]. The molecule also returned a t1/2 in data set [9] of 6.5 h. The same molecule returned a Cmax in data set [14] of 709.2 ng/mL.

(Values after ChEMBL document CHEMBL4622914, “Development of a bioavailable boron-containing PI-103 Bioisostere, PI-103BE” (Bioorg Med Chem Lett, 2020).)
